Laboratory results as given in ChEMBL document CHEMBL3351751, “Tricyclic pyrazoles part 7. Discovery of potent and selective dihydrothienocyclopentapyrazole derived CB2 ligands” (Eur J Med Chem, 2014).
Active and inactive are the calls of the source. The rule behind the calls is not given here.

Key:
[1] = biological target: Cannabinoid receptor 2 (Homo sapiens) (UniProt P34972); experiment: Inhibition of CB2 receptor in HL60 cells assessed as inhibition of ERK1/2 phosphorylation after 15 mins by Western blotting analysis; format: cell-based; settings: HL-60
Cannabinoid receptor 2 (Homo sapiens), sequence (P34972 whole entry): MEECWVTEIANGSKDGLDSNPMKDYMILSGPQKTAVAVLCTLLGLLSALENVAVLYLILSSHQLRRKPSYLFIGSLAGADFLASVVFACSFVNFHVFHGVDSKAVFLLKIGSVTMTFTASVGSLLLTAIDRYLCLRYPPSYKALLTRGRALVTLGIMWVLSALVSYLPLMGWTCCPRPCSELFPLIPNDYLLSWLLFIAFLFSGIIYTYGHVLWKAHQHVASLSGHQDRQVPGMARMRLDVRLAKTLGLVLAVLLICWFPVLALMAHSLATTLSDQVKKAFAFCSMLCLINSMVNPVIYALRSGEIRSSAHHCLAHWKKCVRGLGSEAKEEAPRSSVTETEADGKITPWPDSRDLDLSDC

Cannabinoid receptor 1 = Cannabinoid receptor 1 (Mus musculus, UniProt P47746); experiment: Displacement of [3H]-CP55940 from CD1 mouse brain (minus cerebellum) CB1 receptor by liquid scintillation counting; format: tissue-based
Cannabinoid receptor 1, sequence (P47746 whole entry): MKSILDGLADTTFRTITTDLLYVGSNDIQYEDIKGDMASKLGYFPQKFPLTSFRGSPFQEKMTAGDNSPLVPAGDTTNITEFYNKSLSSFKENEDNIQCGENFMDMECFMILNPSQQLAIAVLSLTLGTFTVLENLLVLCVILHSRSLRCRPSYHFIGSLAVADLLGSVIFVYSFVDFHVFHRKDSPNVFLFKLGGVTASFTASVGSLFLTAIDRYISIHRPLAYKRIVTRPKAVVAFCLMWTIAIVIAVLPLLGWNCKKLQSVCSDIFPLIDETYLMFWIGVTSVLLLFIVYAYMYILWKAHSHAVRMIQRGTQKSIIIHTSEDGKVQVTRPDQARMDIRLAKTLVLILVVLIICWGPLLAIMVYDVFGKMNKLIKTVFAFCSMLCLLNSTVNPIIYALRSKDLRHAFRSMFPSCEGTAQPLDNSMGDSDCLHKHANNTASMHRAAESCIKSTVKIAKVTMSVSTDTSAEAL
How it was run: (§1)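 Male CD1 mouse tissue homogenised in ice-cold TME buffer (50 mM Tris–HCl, 1 mM EDTA, 3.0 mM MgCl2, pH 7.4); membranes (30–80 µg protein) incubated with 0.5–1 nM [3H]-CP-55,940, 1 h, 30 °C, with 5 mg/mL fatty acid-free BSA. Non-specific binding with 1 µM CP-55,940. GF/C filtration. Triplicate, ≥5 independent experiments; IC50 by sigmoid fit converted to Ki.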

Mus musculus = species: Mus musculus; experiment: Selectivity ratio of Ki for CD1 mouse brain (minus cerebellum) CB1 receptor to Ki for CD1 mouse spleen CB2 receptor; format: tissue-based
Cannabinoid receptor 2 = Cannabinoid receptor 2 (Mus musculus, UniProt P47936); experiment: Displacement of [3H]-CP55940 from CD1 mouse spleen CB2 receptor by liquid scintillation counting; how it was run: as §1
Cannabinoid receptor 2, sequence (P47936 whole entry): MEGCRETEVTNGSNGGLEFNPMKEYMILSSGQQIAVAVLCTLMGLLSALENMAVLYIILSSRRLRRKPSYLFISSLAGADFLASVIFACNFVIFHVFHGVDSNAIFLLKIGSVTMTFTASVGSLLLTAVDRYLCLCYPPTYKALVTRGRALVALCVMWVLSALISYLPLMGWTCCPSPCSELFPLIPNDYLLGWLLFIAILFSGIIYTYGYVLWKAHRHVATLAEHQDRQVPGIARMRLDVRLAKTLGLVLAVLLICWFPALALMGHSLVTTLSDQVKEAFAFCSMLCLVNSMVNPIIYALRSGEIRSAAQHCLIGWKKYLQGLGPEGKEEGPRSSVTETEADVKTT

Compound	inhibition [1]	Ki (Cannabinoid receptor 1) [nM]	Ratio Ki (Mus musculus)	Ki (Cannabinoid receptor 2) [nM]
Cc1ccc(Cn2nc(C(=O)NN3CCCCC3)c3c2-c2c(C)csc2C3)cc1	Active	377	3	125
Cc1ccc(Cn2nc(C(=O)NC3C(C)(C)C4CC[C@@]3(C)C4)c3c2-c2c(C)csc2C3)cc1 (stereo partly specified)	Active	420	175	2.4
Cc1ccc(Cn2nc(C(=O)NC3CCCCC3)c3c2-c2c(C)csc2C3)cc1	Active	1980	10.4	191
Cc1csc2c1-c1c(c(C(=O)NN3CCCCCC3)nn1-c1ccc(Cl)cc1Cl)C2	Active	3800	11.8	321
Cc1cc2c(s1)Cc1c(C(=O)NC3C[C@@H](C)CC[C@@H]3C(C)C)nn(-c3ccc(Cl)cc3Cl)c1-2 (stereo partly specified)	Active	6.5	1.3	5.1
Cc1csc2c1-c1c(c(C(=O)NN3CCOCC3)nn1-c1ccc(Cl)cc1Cl)C2	Active	4700	6.3	747
Cc1c(C(=O)c2cccc3ccccc23)c2cccc3c2n1[C@H](CN1CCOCC1)CO3	Active	–	–	–
Cc1csc2c1-c1c(c(C(=O)NC3C[C@@H](C)CC[C@@H]3C(C)C)nn1-c1ccc(Cl)cc1Cl)C2 (stereo partly specified)	Active	3260	486	6.7
Cc1ccc(Cn2nc(C(=O)NC3C[C@@H](C)CC[C@@H]3C(C)C)c3c2-c2c(C)csc2C3)cc1 (stereo partly specified)	Active	160	59.3	2.7
Cc1ccc(Cn2nc(C(=O)NC3C[C@@H](C)CC[C@@H]3C(C)C)c3c2-c2cc(C)sc2C3)cc1 (stereo partly specified)	Active	180	37.5	4.8
Cc1cc2c(s1)Cc1c(C(=O)NN3CCCC3)nn(-c3ccc(Cl)cc3Cl)c1-2	Active	1390	36.2	38.3
Cc1cc2c(s1)Cc1c(C(=O)NN3CCCCC3)nn(-c3ccc(Cl)cc3Cl)c1-2	Active	440	191	2.3
Cc1cc2c(s1)Cc1c(C(=O)NN3CCCCCC3)nn(-c3ccc(Cl)cc3Cl)c1-2	Active	442	402	1.1
Cc1ccc(Cn2nc(C(=O)NN3CCCC3)c3c2-c2c(C)csc2C3)cc1	Active	4500	8.7	515
Cc1csc2c1-c1c(c(C(=O)NC3CCCCC3)nn1-c1ccc(Cl)cc1Cl)C2	Active	3080	6.1	501
Cc1csc2c1-c1c(c(C(=O)NN3CCCCC3)nn1-c1ccc(Cl)cc1Cl)C2	Active	3920	6.8	578
Cc1cc2c(s1)Cc1c(C(=O)NC3CCCCC3)nn(-c3ccc(Cl)cc3Cl)c1-2	Active	447	62.1	7.2
Cc1csc2c1-c1c(c(C(=O)NN3CCCC3)nn1-c1ccc(Cl)cc1Cl)C2	Active	4730	5.8	817
Cc1csc2c1-c1c(c(C(=O)NC3C(C)(C)C4CC[C@@]3(C)C4)nn1-c1ccc(Cl)cc1Cl)C2 (stereo partly specified)	Active	2240	424	5.3
Cc1ccc(Cn2nc(C(=O)NN3CCCCCC3)c3c2-c2c(C)csc2C3)cc1	Active	1280	18.5	69
Cc1ccc(Cn2nc(C(=O)NN3CCOCC3)c3c2-c2c(C)csc2C3)cc1	Active	4500	2.6	1760
